Measurements collected from several papers.
Protocols differ between the studies behind these lines.
UGT1A4: UDP-glucuronosyltransferase 1A4 (UGT1A4, Homo sapiens, UniProt P22310)
CYP2C19: Cytochrome P450 2C19 (CYP2C19, Homo sapiens, UniProt P33261)

CC(=O)c1cc(C(=O)N[C@@H](C)Cn2ccc(-c3ccc(C#N)c(Cl)c3)n2)[nH]n1  IC50 (UGT1A4; enzyme activity, inhibitor; human, liver microsomes): > 50 µM
COC(=O)C1CCN(C(=O)c2ccc(N(CCO)Cc3cnc4nc(N)nc(N)c4n3)cc2)CC1  inhibition (CYP2C19; enzyme activity, inhibitor, luciferase; 10 µM): -24.5%
N=C(N)N1CC=C(c2ccc(NC(=O)c3ccc(C4=CCN(C(=N)N)CC4)cc3)cc2)CC1  CC50 (NIH3T3; cell growth or viability, MTS; 24 h): 41 µM
COC(=O)C1CCN(C(=O)c2ccc(N(Cc3ccccc3)Cc3cnc4nc(N)nc(N)c4n3)cc2)CC1  inhibition (CYP2C19; enzyme activity, inhibitor, luciferase; 10 µM): 107%
C[C@H](O)c1cc(C(=O)N[C@@H](C)Cn2ccc(-c3ccc(C#N)c(Cl)c3)n2)n[nH]1  IC50 (UGT1A4; enzyme activity, inhibitor; human, liver microsomes): > 100 µM
N=C(N)NCc1ccc(NC(=O)c2ccc(C(=O)Nc3ccc(C4=CCN(C(=N)N)CC4)cn3)cc2)cc1  CC50 (NIH3T3; cell growth or viability, MTS; 24 h): 544 µM
COc1cc2c3c(n(CCCN4CCOCC4)c(=O)c2cc1OC)-c1cc2c(cc1C3=O)OCO2  Cmax (female beagle dog, plasma; intravenous, 10 mg/m², infusion): 75.7 ng/mL
CN(CCC(=O)O)C(=O)c1ccc2c(c1)CC[C@@H]1[C@@H]2CC[C@]2(C)C(c3cncc(F)c3)=CC[C@@H]12  IC50 (UGT1A4; enzyme activity, inhibitor): > 30 µM
[11CH3]Oc1cccc(CCc2cc(O)c(=O)[nH]n2)c1  tracer uptake (ATP-dependent translocase ABCB1 (Abcb1a, Mus musculus, UniProt P21447); mouse, brain; 5 min): 0.43 %ID/g
C[C@@H]1C[C@H](c2ccc(Br)cc2)c2c(cc3ccccn23)C(=O)O1 (racemic)  CC50 (HFF-1; cell growth or viability, resazurin; 72 h): 0.92 µM
N=C(N)NCc1ccc(NC(=O)c2ccc(C(=O)Nc3ccc(C4=CCN(C(=N)N)CC4)cc3)nc2)cc1  CC50 (NIH3T3; cell growth or viability, MTS; 24 h): > 117 µM
CCOC(=O)C1CCCN1C(=O)c1ccc(NCc2cnc3nc(N)nc(N)c3n2)cc1 (stereo not drawn)  inhibition (CYP2C19; enzyme activity, inhibitor, luciferase; 10 µM): -16.2%
